Assay [1] deals with T1, Cannabinoid receptor 2 (Homo sapiens, UniProt P34972). The assay can be described thus: Competitive antagonist activity at human CB2R expressed in CHO cell membranes assessed as rightward shift of N-cycloheptyl-1,2-dihydro-5-bromo-1-(4-fluoro benzyl)-6-methyl-2-oxo-pyridine-3-carboxamide-induced GTPgammaS binding by measuring fold change in N-cycloheptyl-1,2-dihydro-5-bromo-1-(4-fluoro benzyl)-6-methyl-2-oxo-pyridine-3-carboxamide EC50 at 300 nM preincubated with compound for 30 mins followed by GTPgammaS addition and measured after 90 mins by [35S]GTPgammaS assay. The class given is functional. As to conditions: Membrane, time 120.0 min. Put shortly: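 hCB2 CHO membranes in GTPγS buffer (10 μM GDP, 0.1 nM [35S]GTPγS, pH 7.4) pre-incubated 30 min with antagonist at 300 nM or 1 µM, then agonist or inverse agonist concentration series, 90 min at 30 °C. EC50 and Emax reported with 95% CI; Schild analysis; controls CP55,940 100 nM and AM630 1 μM; ≥3 experiments in triplicate.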
T1 sequence (P34972 whole entry): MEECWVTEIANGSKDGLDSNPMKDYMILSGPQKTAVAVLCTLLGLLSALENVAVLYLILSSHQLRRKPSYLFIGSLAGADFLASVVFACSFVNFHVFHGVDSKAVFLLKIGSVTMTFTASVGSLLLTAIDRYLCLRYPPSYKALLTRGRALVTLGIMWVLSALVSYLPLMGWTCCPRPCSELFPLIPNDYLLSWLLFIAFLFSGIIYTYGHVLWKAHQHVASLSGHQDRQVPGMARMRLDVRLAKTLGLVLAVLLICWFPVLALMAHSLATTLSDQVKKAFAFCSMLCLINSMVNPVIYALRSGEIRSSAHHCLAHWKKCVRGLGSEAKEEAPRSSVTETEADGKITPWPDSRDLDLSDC

Assay [2] deals with T1, Cannabinoid receptor 2. The experiment in a line: Non-competitive antagonist activity at human CB2R expressed in CHO cell membranes assessed as N-cycloheptyl-1,2-dihydro-1-(4-fluorobenzyl)-6-methyl-2-oxo-5-phenyl-pyridine-3-carboxamide Emax at 1000 nM preincubated with compound for 30 mins followed by GTPgammaS addition and measured after 90 mins by [35S]GTPgammaS assay (reference value: -49.9%). The class given is functional. As to conditions: Membrane, filed as antagonist, time 120.0 min. In outline:
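hCB2 membranes from stably transfected CHO cells (10 µg) pre-incubated 30 min with antagonist, then an inverse-agonist concentration series added. Buffer: 50 mM Tris-HCl, 3 mM MgCl2, 0.2 mM EDTA, 100 mM NaCl, 0.5% fatty-acid-free BSA, pH 7.4, with 10 µM GDP and 0.1 nM [35S]GTPγS. Incubated 90 min at 30 °C, then filtered. Non-specific binding measured with 10 µM GTPγS. Emax given with 95% CI; at least 3 experiments, each in triplicate.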
(Binding of GTPγS marks nucleotide exchange on a G protein.)

For assay [3], the system named is Mus musculus. The assay can be described thus: Antinociceptive activity in CD-1 albino mouse model of oxaliplatin-induced neuropathic pain assessed as decrease in pain-related behaviour at 10 mg/kg, po pretreated with CB2R antagonist, SR144528 for 15 mins before compound addition treated on day 15 post oxaliplatin treatment and measured after 15 to 75 mins post dose by cold plate test. The note with it: time 15-75 min. The class given is functional, organism-based. In outline:
(§1)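 Male CD-1 mice (22-25 g) given oxaliplatin 2.4 mg/kg i.p. in 5% glucose on days 1-2, 5-9, 12-14; tested day 15. Compound in 1% carboxymethylcellulose orally at 5, 10, 20, 50 mg/kg. Cold plate licking latency at 15, 30, 45, 60, 75 min post dose. Selective CB1R and CB2R antagonists co-tested. 16 mice per treatment across 2 sessions; one-way ANOVA with Bonferroni.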

Assay [4] addresses Cannabinoid receptor 1 (Rattus norvegicus) (UniProt P20272). The assay can be described thus: Agonist activity at CB1R in Sprague-Dawley rat hippocampal synaptosomes assessed as inhibition of 4-AP evoked glutamate release at 1 uM preincubated for 8 mins followed by 4-AP addition by HPLC analysis. The class given is subcellular. The note with it: Hippocampus. Put shortly:
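Rat (male Sprague Dawley, 200-250 g) hippocampal synaptosomes from Percoll gradient, superfused at 37 °C (0.5 ml/min); 4-AP 600 μM for 2 min. Compounds and antagonists (SR141716A, SR144528, 1 μM) added 8 min before 4-AP and kept during it; basal effects tested by 2-min exposure alone. Endogenous glutamate by HPLC as pmol/mg protein; overflow = stimulated minus basal in control chambers; n = 3–9, triplicate.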

Assay [5] deals with Cannabinoid receptor 2 (Mus musculus) (UniProt P47936). The experiment in a line: Agonist activity at CB2R in LPS induced mouse BV2 cells assessed as increase in IL-10 secretion at 10 uM preincubated with CB2R antagonist, SR144528 for 15 mins followed by compound additon for 30 mins after LPS stimulation for 4 hrs by ELISA. The class given is cell-based. As to conditions: BV-2, time 270.0 min. Put shortly: (§2)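 BV-2 murine microglia grown in high-glucose DMEM with 10% FBS. Treatments in FBS-free medium: test agonist 10 μM for 30 min, then LPS 5 μg/ml for 4 h; SR144528 10 μM given 15 min before agonist. DMSO ≤0.1% final. Medium spun 10 min at 1000×g; IL-1β, IL-6, IL-10 quantified by ELISA; three independent experiments in duplicate.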
Cannabinoid receptor 2 (Mus musculus), sequence (P47936 whole entry): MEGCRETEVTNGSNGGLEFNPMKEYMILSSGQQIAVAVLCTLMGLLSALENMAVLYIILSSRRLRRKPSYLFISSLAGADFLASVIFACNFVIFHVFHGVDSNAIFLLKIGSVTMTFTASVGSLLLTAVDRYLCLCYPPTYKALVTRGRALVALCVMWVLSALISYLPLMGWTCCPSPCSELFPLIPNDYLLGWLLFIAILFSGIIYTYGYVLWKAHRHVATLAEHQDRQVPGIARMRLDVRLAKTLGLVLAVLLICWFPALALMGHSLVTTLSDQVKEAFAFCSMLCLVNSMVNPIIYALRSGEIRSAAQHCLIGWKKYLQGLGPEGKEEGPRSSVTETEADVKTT
For orientation: In an ELISA, binding on a coated surface is turned into a signal by an enzyme label.

Assay [6] shares this target. The experiment in a line: Agonist activity at CB2R in LPS induced mouse BV2 cells assessed as IL-6 secretion at 10 uM preincubated for 30 mins followed by LPS stimulation for 4 hrs by ELISA (reference value: 764.7 +/-22.9%). Format: cell-based. As to conditions: BV-2, filed as agonist, time 270.0 min. Put shortly:
as §2

The test system of assay [7] is Mus musculus. The experiment in a line: Antiinflammatory activity in MOG (35 to 55 residues)/pertussis toxin-induced experimental autoimmune encephalomyelitis C57BL/6J mouse model assessed as improvement in disease severity at 10 mg/kg, ip dosed once daily for 20 days starting from day 10 to 16 post immunization and measured at day 5 to 9 post treatment. The class given is functional, organism-based. As to conditions: time 5-9 day. Put shortly:
(§3)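 Active EAE in mice: 200 µg MOG35-55 in CFA (4 mg/ml M. tuberculosis) s.c. at hips and tail root, plus pertussis toxin 300 ng i.p. after immunization and 48 h later. Daily i.p. dosing (DMSO vehicle) for 20 days from each mouse's onset (day 10–16); onset = day 1. Daily clinical score; multiple t-tests with Holm-Sidak.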

Assay [8] has as its system Mus musculus. The experiment in a line: Antiinflammatory activity in MOG (35 to 55 residues)/pertussis toxin-induced experimental autoimmune encephalomyelitis C57BL/6J mouse model assessed as reduction in clinical scores at 10 mg/kg, ip dosed once daily for 20 days starting from day 10 to 16 post immunization and measured from 10 to 19 days post treatment. The class given is functional. The note with it: time 10-19 day. In outline: as §3

The subject of assay [9] is Mus musculus. The experiment in a line: Antinociceptive activity in CD-1 albino mouse model of oxaliplatin-induced neuropathic pain assessed as decrease in pain-related behaviour at 10 mg/kg, po pretreated with CB1R antagonist, SR141716A for 15 mins before compound addition treated on day 15 post oxaliplatin treatment and measured after 15 to 75 mins post dose by cold plate test. As to conditions: time 15-75 min. The class given is functional, organism-based. Put shortly: as §1

The target of assay [10] is Cannabinoid receptor 2 (Mus musculus) (UniProt P47936). The experiment in a line: Agonist activity at CB2R in LPS induced mouse BV2 cells assessed as IL-1beta secretion at 10 uM preincubated for 30 mins followed by LPS stimulation for 4 hrs by ELISA (reference value: 734.3 +/-35.1%). Format: cell-based. As to conditions: BV-2, filed as agonist, time 270.0 min. Put shortly: as §2

Assay [11] relates to Mus musculus. The experiment in a line: In vivo agonist activity at CB1R in C57BL/6J mouse assessed as functional CB1R level in brain at 10 mg/kg, ip after 20 days by [35S]GTPgammaS assay. The note with it: time 20.0 day. The class given is organism-based. In outline:
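After 20 days of EAE treatment, half-brain membranes (20 µg) pre-incubated 30 min at 37 °C with adenosine deaminase 0.5 units/mL, 30 μM GDP, 0.2 nM [35S]GTPγS at pH 7.4. Stimulated by CP55,940 1 μM, SR141716A 1 μM, both, or vehicle for 1 h at 30 °C; nonspecific with 10 μM GTPγS; expressed as % of vehicle control.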

The record followed here is ChEMBL document CHEMBL4706601, “The endocannabinoid system dual-target ligand N-cycloheptyl-1,2-dihydro-5-bromo-1-(4-fluorobenzyl)-6-methyl-2-oxo-pyridine-3-carboxamide improves disease severity in a mouse model of multiple sclerosis” (Eur J Med Chem, 2020).

Calls of active or inactive are those of the source. The calls are words filed in the database; no cut-off is given here.

Cannabinoid receptor 1 (Rattus norvegicus), sequence (P20272 whole entry, the tested form may be a part): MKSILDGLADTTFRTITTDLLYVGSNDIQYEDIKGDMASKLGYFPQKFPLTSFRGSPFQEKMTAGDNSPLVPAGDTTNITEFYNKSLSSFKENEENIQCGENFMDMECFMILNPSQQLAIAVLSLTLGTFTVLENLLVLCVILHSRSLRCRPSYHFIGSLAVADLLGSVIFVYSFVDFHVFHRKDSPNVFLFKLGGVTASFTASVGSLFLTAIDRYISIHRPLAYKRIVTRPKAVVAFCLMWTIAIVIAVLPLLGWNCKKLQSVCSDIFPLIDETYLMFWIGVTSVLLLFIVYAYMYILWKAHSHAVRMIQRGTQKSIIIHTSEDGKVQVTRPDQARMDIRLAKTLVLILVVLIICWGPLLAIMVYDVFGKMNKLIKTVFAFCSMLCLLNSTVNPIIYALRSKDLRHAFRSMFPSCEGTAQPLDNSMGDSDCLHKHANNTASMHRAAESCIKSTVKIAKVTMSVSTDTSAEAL

The term Emax denotes the size of the effect at its maximum, as opposed to the concentration needed. On to `COc1ccc(-c2cc(C(=O)NC3CCCCCC3)c(=O)n(Cc3ccc(F)cc3)c2C)cc1`, for which, at Cannabinoid receptor 2 [1], the fold change (FC) came to 19. In addition, on Cannabinoid receptor 2 [2], the Emax is -24.9%.
The inhibition in vivo is the percentage by which the read-out fell short of the control. For the compound `Cc1c(Br)cc(C(=O)NC2CCCCCC2)c(=O)n1Cc1ccc(F)cc1`, the result (in the assay with Mus musculus [3]; in assay [4]; in assay [5]; in the assay on Mus musculus [7]; in the assay with Mus musculus [9]; in the assay on Mus musculus [11]) was inactive. The Activity amounted to 27.8% in assay [6] and 24.6% in [10]. The inhibition in vivo at 10 mg/kg in the assay on Mus musculus [8] is 50%.
